Data as given in ChEMBL document CHEMBL1157757, “Macrocyclic hexaoxazoles: Influence of aminoalkyl substituents on RNA and DNA G-quadruplex stabilization and cytotoxicity” (Bioorg Med Chem Lett, 2010).

Experiments:
[1] = Cytotoxicity against human RPMI8402 cells after 4 days by MTT assay; format: functional, cell-based; conditions: RPMI 8402, 96 h
Method in brief: (§1)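 Growth inhibition in RPMI 8402, KB3-1, MDR1-expressing KBV-1 and BCRP-expressing KBH5.0 cells; IC50 reported as mean of three experiments ± standard deviation.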

[2] = Cytotoxicity against wild type human KB3-1 cells after 4 days by MTT assay; format: functional, cell-based; conditions: KB 3-1, 96 h; method in brief: as §1
[3] = Cytotoxicity against multidrug-resistant human KBH5.0 cells expressing BCRP after 4 days by MTT assay; format: functional, cell-based; conditions: KBH5.0 cell, 96 h; method in brief: as §1
[4] = Cytotoxicity against multidrug-resistant human KBV1 cells expressing MDR1 after 4 days by MTT assay; format: functional, cell-based; conditions: KB-V1, 96 h; method in brief: as §1
[5] = Cytotoxicity against human RPMI8402 cells; format: functional, cell-based; conditions: RPMI 8402; method in brief: as §1
Nucleic Acid [6] = assay: Binding affinity to r[AG4CG2-CUG2UCG2AGUG2C] sequence of quadruplex RNA assessed as change in transition temperature at 20 uM in presence of 150 mM K+ ions; format: nucleic-acid assay
Method in brief: (§2)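 Quadruplex UV melting of hTel DNA or AurA RNA at 5 µM in strand, ligand 20 µM, in 10 mM potassium phosphate pH 7.5 plus 132 mM KCl (150 mM total K+); Ttran from maxima or minima of first-derivative melting profiles; ΔTtran uncertainty 0.5 °C.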

Nucleic Acid [7] = assay: Binding affinity to human G-quadruplex d[T2G3(T2AG3)3A] DNA assessed as change in transition temperature at 20 uM in presence of 150 mM K+ ions; format: nucleic-acid assay; method in brief: as §2

**Q.** Which IC50 [1] does the source give for CC(C)[C@@H]1NC(=O)c2coc(n2)-c2coc(n2)-c2coc(n2)[C@H](CCCCN)NC(=O)c2coc(n2)-c2coc(n2)-c2coc1n2 here?
**A.** 4800 nM

**Q.** What about the IC50 [2] of the same compound?
**A.** 3400 nM

**Q.** And the IC50 [3]?
**A.** 3000 nM

**Q.** What about the IC50 [4] of the same compound?
**A.** > 10000 nM

**Q.** With CC(C)(C)OC(=O)NCCC[C@@H]1NC(=O)c2coc(n2)-c2coc(n2)-c2coc(n2)[C@H](CCCNC(=O)OC(C)(C)C)NC(=O)c2coc(n2)-c2coc(n2)-c2coc1n2 as the compound, how does the IC50 [1] read?
**A.** 1400 nM

**Q.** What about the IC50 [2] of the same compound?
**A.** 450 nM

**Q.** And the IC50 [3]?
**A.** 380 nM

**Q.** And the IC50 [4]?
**A.** > 10000 nM

**Q.** For NCCC[C@@H]1NC(=O)c2coc(n2)-c2coc(n2)-c2coc(n2)[C@H](CCCN)NC(=O)c2coc(n2)-c2coc(n2)-c2coc1n2, which IC50 [1] is on record?
**A.** > 10000 nM

**Q.** What about the IC50 [2] of the same compound?
**A.** 6300 nM

**Q.** What about the IC50 [3] of the same compound?
**A.** 3100 nM

**Q.** What about the IC50 [4] of the same compound?
**A.** > 10000 nM

**Q.** Which IC50 [1] does the source give for CC(=O)NCC[C@@H]1NC(=O)c2coc(n2)-c2coc(n2)-c2coc(n2)[C@H](CCNC(C)=O)NC(=O)c2coc(n2)-c2coc(n2)-c2coc1n2 here?
**A.** > 10000 nM

**Q.** What about the IC50 [2] of the same compound?
**A.** > 10000 nM

**Q.** What about the IC50 [3] of the same compound?
**A.** > 10000 nM

**Q.** And the IC50 [4]?
**A.** > 10000 nM

**Q.** Which IC50 [1] does the source give for CC(C)[C@@H]1NC(=O)c2coc(n2)-c2coc(n2)-c2coc(n2)C/C=C/c2coc(n2)-c2coc(n2)-c2coc1n2 here?
**A.** 30 nM

**Q.** And the IC50 [2]?
**A.** 40 nM

**Q.** And the IC50 [3]?
**A.** 40 nM

**Q.** What about the IC50 [4] of the same compound?
**A.** 3500 nM

**Q.** For CC(C)[C@@H]1NC(=O)c2coc(n2)-c2coc(n2)-c2coc(n2)[C@H](CCCN)NC(=O)c2coc(n2)-c2coc(n2)-c2coc1n2, which IC50 [1] is on record?
**A.** 2500 nM

**Q.** What about the IC50 [2] of the same compound?
**A.** 800 nM

**Q.** And the IC50 [3]?
**A.** 380 nM

**Q.** And the IC50 [4]?
**A.** > 10000 nM

**Q.** What does the source list for CC(=O)NCCC[C@@H]1NC(=O)c2coc(n2)-c2coc(n2)-c2coc(n2)[C@H](C(C)C)NC(=O)c2coc(n2)-c2coc(n2)-c2coc1n2?
**A.** IC50 [1]: 2500 nM; IC50 [2]: 3400 nM; IC50 [3]: 3000 nM; IC50 [4]: > 10000 nM

**Q.** With NCC[C@@H]1NC(=O)c2coc(n2)-c2coc(n2)-c2coc(n2)[C@H](CCN)NC(=O)c2coc(n2)-c2coc(n2)-c2coc1n2 as the compound, how does the IC50 [1] read?
**A.** > 10000 nM

**Q.** And the IC50 [2]?
**A.** > 10000 nM

**Q.** And the IC50 [3]?
**A.** > 10000 nM

**Q.** What about the IC50 [4] of the same compound?
**A.** > 10000 nM

**Q.** Which IC50 [1] does the source give for CN(C)CCCC[C@@H]1NC(=O)c2coc(n2)-c2coc(n2)-c2coc(n2)[C@H](CCCCN(C)C)NC(=O)c2coc(n2)-c2coc(n2)-c2coc1n2 here?
**A.** > 10000 nM

**Q.** And the IC50 [2]?
**A.** 4000 nM

**Q.** And the IC50 [3]?
**A.** 3600 nM

**Q.** What about the IC50 [4] of the same compound?
**A.** > 10000 nM

**Q.** With CC(C)[C@@H]1NC(=O)c2coc(n2)-c2coc(n2)-c2coc(n2)[C@H](C(C)C)NC(=O)c2coc(n2)-c2coc(n2)-c2coc1n2 [HEXAOXAZOLE DIVALINE] as the compound, how does the IC50 [1] read?
**A.** 540 nM

**Q.** What about the IC50 [5] of the same compound?
**A.** 540 nM

**Q.** What about the IC50 [2] of the same compound?
**A.** 350 nM

**Q.** What about the ΔTm (Nucleic Acid [6]) of the same compound?
**A.** 19.5 °C

**Q.** What about the IC50 [3] of the same compound?
**A.** 450 nM

**Q.** And the IC50 [4]?
**A.** 7700 nM

**Q.** What about the ΔTm (Nucleic Acid [7]) of the same compound?
**A.** 11.5 °C

**Q.** Which IC50 [1] does the source give for CC(=O)NCCCC[C@@H]1NC(=O)c2coc(n2)-c2coc(n2)-c2coc(n2)[C@H](C(C)C)NC(=O)c2coc(n2)-c2coc(n2)-c2coc1n2 here?
**A.** 750 nM

**Q.** What about the IC50 [2] of the same compound?
**A.** 710 nM

**Q.** What about the IC50 [3] of the same compound?
**A.** 1900 nM

**Q.** What about the IC50 [4] of the same compound?
**A.** > 10000 nM

**Q.** With CC(C)[C@@H]1NC(=O)c2coc(n2)-c2coc(n2)-c2coc(n2)[C@H](CCCCNC(=O)OC(C)(C)C)NC(=O)c2coc(n2)-c2coc(n2)-c2coc1n2 as the compound, how does the IC50 [1] read?
**A.** 350 nM

**Q.** What about the IC50 [2] of the same compound?
**A.** 300 nM

**Q.** And the IC50 [3]?
**A.** 330 nM

**Q.** And the IC50 [4]?
**A.** > 10000 nM

**Q.** Which results are given for CC(C)[C@@H]1NC(=O)c2coc(n2)-c2coc(n2)-c2coc(n2)[C@H](CCNC(=O)OC(C)(C)C)NC(=O)c2coc(n2)-c2coc(n2)-c2coc1n2?
**A.** IC50 [1]: 310 nM; IC50 [2]: 290 nM; IC50 [3]: 250 nM; IC50 [4]: > 10000 nM

**Q.** What does the source list for CC(=O)NCCC[C@@H]1NC(=O)c2coc(n2)-c2coc(n2)-c2coc(n2)[C@H](CCCNC(C)=O)NC(=O)c2coc(n2)-c2coc(n2)-c2coc1n2?
**A.** IC50 [1]: > 10000 nM; IC50 [2]: > 10000 nM; IC50 [3]: > 10000 nM; IC50 [4]: > 10000 nM

**Q.** What does the source list for CN(C)CC[C@@H]1NC(=O)c2coc(n2)-c2coc(n2)-c2coc(n2)[C@H](CCN(C)C)NC(=O)c2coc(n2)-c2coc(n2)-c2coc1n2?
**A.** IC50 [1]: 4300 nM; IC50 [2]: 2800 nM; IC50 [3]: 650 nM; IC50 [4]: > 10000 nM

**Q.** With CC(=O)NCCCC[C@@H]1NC(=O)c2coc(n2)-c2coc(n2)-c2coc(n2)[C@H](CCCCNC(C)=O)NC(=O)c2coc(n2)-c2coc(n2)-c2coc1n2 as the compound, how does the IC50 [1] read?
**A.** 3300 nM

**Q.** And the IC50 [2]?
**A.** 4000 nM

**Q.** What about the IC50 [3] of the same compound?
**A.** 4500 nM

**Q.** What about the IC50 [4] of the same compound?
**A.** > 10000 nM

**Q.** With CC(C)[C@@H]1NC(=O)c2coc(n2)-c2coc(n2)-c2coc(n2)[C@H](CCN)NC(=O)c2coc(n2)-c2coc(n2)-c2coc1n2 as the compound, how does the IC50 [1] read?
**A.** 1200 nM

**Q.** What about the IC50 [2] of the same compound?
**A.** 2200 nM

**Q.** What about the IC50 [3] of the same compound?
**A.** 1200 nM

**Q.** What about the IC50 [4] of the same compound?
**A.** > 10000 nM

**Q.** Which IC50 [1] does the source give for CC(=O)NCC[C@@H]1NC(=O)c2coc(n2)-c2coc(n2)-c2coc(n2)[C@H](C(C)C)NC(=O)c2coc(n2)-c2coc(n2)-c2coc1n2 here?
**A.** 950 nM

**Q.** What about the IC50 [2] of the same compound?
**A.** 450 nM

**Q.** What about the IC50 [3] of the same compound?
**A.** 900 nM

**Q.** What about the IC50 [4] of the same compound?
**A.** > 10000 nM

**Q.** What does the source list for CC(C)(C)OC(=O)NCCCC[C@@H]1NC(=O)c2coc(n2)-c2coc(n2)-c2coc(n2)[C@H](CCCCNC(=O)OC(C)(C)C)NC(=O)c2coc(n2)-c2coc(n2)-c2coc1n2?
**A.** IC50 [1]: 400 nM; IC50 [2]: 250 nM; IC50 [3]: 330 nM; IC50 [4]: > 10000 nM

**Q.** With CN(C)CCC[C@@H]1NC(=O)c2coc(n2)-c2coc(n2)-c2coc(n2)[C@H](CCCN(C)C)NC(=O)c2coc(n2)-c2coc(n2)-c2coc1n2 as the compound, how does the IC50 [1] read?
**A.** > 10000 nM

**Q.** And the IC50 [2]?
**A.** 4200 nM

**Q.** And the IC50 [3]?
**A.** 3000 nM

**Q.** What about the IC50 [4] of the same compound?
**A.** > 10000 nM

**Q.** What does the source list for CC(C)[C@@H]1NC(=O)c2coc(n2)-c2coc(n2)-c2coc(n2)[C@H](CCCN(C)C)NC(=O)c2coc(n2)-c2coc(n2)-c2coc1n2?
**A.** IC50 [1]: 230 nM; IC50 [2]: 300 nM; IC50 [3]: 70 nM; IC50 [4]: > 10000 nM; ΔTm (Nucleic Acid [7]): 24 °C

**Q.** Which IC50 [2] does the source give for NCCCC[C@@H]1NC(=O)c2coc(n2)-c2coc(n2)-c2coc(n2)[C@H](CCCCN)NC(=O)c2coc(n2)-c2coc(n2)-c2coc1n2 here?
**A.** > 10000 nM

**Q.** What about the IC50 [3] of the same compound?
**A.** > 10000 nM

**Q.** And the IC50 [4]?
**A.** > 10000 nM

**Q.** For CC(C)(C)OC(=O)NCC[C@@H]1NC(=O)c2coc(n2)-c2coc(n2)-c2coc(n2)[C@H](CCNC(=O)OC(C)(C)C)NC(=O)c2coc(n2)-c2coc(n2)-c2coc1n2, which IC50 [1] is on record?
**A.** 350 nM

**Q.** What about the IC50 [2] of the same compound?
**A.** 250 nM

**Q.** And the IC50 [3]?
**A.** 250 nM

**Q.** What about the IC50 [4] of the same compound?
**A.** > 10000 nM

**Q.** What does the source list for CC(C)[C@@H]1NC(=O)c2coc(n2)-c2coc(n2)-c2coc(n2)[C@H](CCCNC(=O)OC(C)(C)C)NC(=O)c2coc(n2)-c2coc(n2)-c2coc1n2?
**A.** IC50 [1]: 290 nM; IC50 [2]: 230 nM; IC50 [3]: 150 nM; IC50 [4]: > 10000 nM
